Values after ≈ are worked out from the molar mass of the structure shown.
What was measured:
Assay type in all cases: functional, Salmonella enterica subsp. enterica serovar Typhimurium
Salmonella typhimurium [1] = experiment: Antimicrobial activity against Salmonella enterica serovar Typhimurium S21-2 tolC::Kan with GyrA S83F, ParC S80I mutation
Summary of the method: (§1)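 MICs measured by broth microdilution on the Sensititre automated system and interpreted by CLSI broth microdilution standards. Ciprofloxacin was also tested by agar dilution, widening the range to 0.0075–128 μg/ml. Quality control strains were E. coli ATCC 25922 and 35218, E. faecalis ATCC 29212, S. aureus ATCC 29213 and P. aeruginosa ATCC 27853.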

Salmonella typhimurium [2] = experiment: Antimicrobial activity against Salmonella enterica serovar Typhimurium CS9 acrAB::Kan with GyrA S83F, D87N, ParC S80I mutation; summary of the method: as §1
Salmonella typhimurium [3] = experiment: Antimicrobial activity against Salmonella enterica serovar Typhimurium S21; summary of the method: as §1
Salmonella typhimurium [4] = experiment: Antimicrobial activity against Salmonella enterica serovar Typhimurium S21-3 acrAB::Kan with GyrA S83F, ParC S80I mutation; summary of the method: as §1
Salmonella typhimurium [5] = experiment: Antimicrobial activity against Salmonella enterica serovar Typhimurium S21-1 GyrA S83F mutant; summary of the method: as §1
Salmonella typhimurium [6] = experiment: Antimicrobial activity against Salmonella enterica serovar Typhimurium CHS38 acrAB::Kan with GyrA D87G mutation; summary of the method: as §1
Salmonella typhimurium [7] = experiment: Antimicrobial activity against Salmonella enterica serovar Typhimurium S21-2 acrAB::Kan with GyrA S83F, ParC S80I mutation; summary of the method: as §1
Salmonella typhimurium [8] = experiment: Antimicrobial activity against Salmonella enterica serovar Typhimurium CS1 with GyrA S83F, D87N, ParC S80I mutation; summary of the method: as §1
Salmonella typhimurium [9] = experiment: Antimicrobial activity against Salmonella enterica serovar Typhimurium S21-2 with GyrA S83F, ParC S80I mutation; summary of the method: as §1
Salmonella typhimurium [10] = experiment: Antimicrobial activity against Salmonella enterica serovar Typhimurium S21 gyrA+; summary of the method: as §1
Salmonella typhimurium [11] = experiment: Antimicrobial activity against Salmonella enterica serovar Typhimurium S21-1 tolC::Kan with GyrA S83F mutation; summary of the method: as §1
Salmonella typhimurium [12] = experiment: Antimicrobial activity against Salmonella enterica serovar Typhimurium S21-3 tolC::Kan with GyrA S83F, ParC S80I mutation; summary of the method: as §1
Salmonella typhimurium [13] = experiment: Antimicrobial activity against Salmonella enterica serovar Typhimurium CHS18 with GyrA S38F mutation; summary of the method: as §1
Salmonella typhimurium [14] = experiment: Antimicrobial activity against Salmonella enterica serovar Typhimurium CS3 gyrA+ with GyrA S83F, D87N, ParC S80I mutation; summary of the method: as §1
Salmonella typhimurium [15] = experiment: Antimicrobial activity against Salmonella enterica serovar Typhimurium CS3 tolC::Kan with GyrA S83F, D87N, parC S80I mutation; summary of the method: as §1
Salmonella typhimurium [16] = experiment: Antimicrobial activity against Salmonella enterica serovar Typhimurium CS3 acrAB::Kan with GyrA S83F, D87N, ParC S80I mutation; summary of the method: as §1
Salmonella typhimurium [17] = experiment: Antimicrobial activity against Salmonella enterica serovar Typhimurium CHS14 gyrA+ with GyrA D87G mutation; summary of the method: as §1
Salmonella typhimurium [18] = experiment: Antimicrobial activity against Salmonella enterica serovar Typhimurium CS1 tolC::Kan with GyrA S83F, D87N, ParC S80I mutation; summary of the method: as §1
Salmonella typhimurium [19] = experiment: Antimicrobial activity against Salmonella enterica serovar Typhimurium CS3 with GyrA S83F, D87N, ParC S80I mutation; summary of the method: as §1
Salmonella typhimurium [20] = experiment: Antimicrobial activity against Salmonella enterica serovar Typhimurium S21-3 gyrA+ with ParC S80I mutation; summary of the method: as §1
Salmonella typhimurium [21] = experiment: Antimicrobial activity against Salmonella enterica serovar Typhimurium CHS38 tolC::Kan with GyrA D87G mutation; summary of the method: as §1
Salmonella typhimurium [22] = experiment: Antimicrobial activity against Salmonella enterica serovar Typhimurium CS9 tolC::Kan with GyrA S83F, D87N, ParC S80I mutation; summary of the method: as §1
Salmonella typhimurium [23] = experiment: Antimicrobial activity against Salmonella enterica serovar Typhimurium CHS18 acrAB::Kan with GyrA S38F mutation; summary of the method: as §1
Salmonella typhimurium [24] = experiment: Antimicrobial activity against Salmonella enterica serovar Typhimurium S21-4 tolC::Kan with GyrA S83F, ParC S80I mutation; summary of the method: as §1
Salmonella typhimurium [25] = experiment: Antimicrobial activity against Salmonella enterica serovar Typhimurium S21 acrAB::Kan
Summary of the method: (§2)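 MICs by automated broth microdilution panels, interpreted to CLSI broth microdilution standards. Ciprofloxacin additionally tested by agar dilution across 0.0075 to 128 μg/ml. Quality control strains: E. coli ATCC 25922 and 35218, Enterococcus faecalis ATCC 29212, S. aureus ATCC 29213, P. aeruginosa ATCC 27853. Test strains are kanamycin-marked deletion mutants of ground-beef isolate S21.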

Salmonella typhimurium [26] = experiment: Antimicrobial activity against Salmonella enterica serovar Typhimurium CHS14 tolC::Kan with GyrA D87G mutant; summary of the method: as §1
Salmonella typhimurium [27] = experiment: Antimicrobial activity against Salmonella enterica serovar Typhimurium CHS38 with GyrA D87G mutation; summary of the method: as §1
Salmonella typhimurium [28] = experiment: Antimicrobial activity against Salmonella enterica serovar Typhimurium CHS14 with GyrA D87G mutation; summary of the method: as §1
Salmonella typhimurium [29] = experiment: Antimicrobial activity against Salmonella enterica serovar Typhimurium CHS18 gyrA+ with GyrA S38F mutation; summary of the method: as §1
Salmonella typhimurium [30] = experiment: Antimicrobial activity against Salmonella enterica serovar Typhimurium CHS18 tolC::Kan with GyrA S38F mutation; summary of the method: as §1
Salmonella typhimurium [31] = experiment: Antimicrobial activity against Salmonella enterica serovar Typhimurium S21-2 gyrA+ with ParC S80I mutation; summary of the method: as §1
Salmonella typhimurium [32] = experiment: Antimicrobial activity against Salmonella enterica serovar Typhimurium S21-4 with GyrA S83F, ParC S80I mutation; summary of the method: as §1
Salmonella typhimurium [33] = experiment: Antimicrobial activity against Salmonella enterica serovar Typhimurium CHS14 acrAB::Kan with GyrA D87G mutation; summary of the method: as §1
Salmonella typhimurium [34] = experiment: Antimicrobial activity against Salmonella enterica serovar Typhimurium CS1 gyrA+ with GyrA S83F, D87N, ParC S80I mutation; summary of the method: as §1
Salmonella typhimurium [35] = experiment: Antimicrobial activity against Salmonella enterica serovar Typhimurium S21-1 gyrA+; summary of the method: as §1
Salmonella typhimurium [36] = experiment: Antimicrobial activity against Salmonella enterica serovar Typhimurium CS9 with GyrA S83F, D87N, ParC S80I mutation; summary of the method: as §1
Salmonella typhimurium [37] = experiment: Antimicrobial activity against Salmonella enterica serovar Typhimurium S21-4 gyrA+ with ParC S80I mutation; summary of the method: as §1
Salmonella typhimurium [38] = experiment: Antimicrobial activity against Salmonella enterica serovar Typhimurium CS9 gyrA+ with GyrA S83F, D87N, ParC S80I mutation; summary of the method: as §1
Salmonella typhimurium [39] = experiment: Antimicrobial activity against Salmonella enterica serovar Typhimurium S21-3 with GyrA S83F, ParC S80I mutation; summary of the method: as §1
Salmonella typhimurium [40] = experiment: Antimicrobial activity against Salmonella enterica serovar Typhimurium CS1 acrAB::Kan with GyrA S83F, D87N, ParC S80I mutation; summary of the method: as §1
Salmonella typhimurium [41] = experiment: Antimicrobial activity against Salmonella enterica serovar Typhimurium S21 tolC::Kan; summary of the method: as §2
Salmonella typhimurium [42] = experiment: Antimicrobial activity against Salmonella enterica serovar Typhimurium S21-4 acrAB::Kan with GyrA S83F, ParC S80I mutation; summary of the method: as §1
Salmonella typhimurium [43] = experiment: Antimicrobial activity against Salmonella enterica serovar Typhimurium CHS38 gyrA+ with GyrA D87G mutation; summary of the method: as §1
Salmonella typhimurium [44] = experiment: Antimicrobial activity against Salmonella enterica serovar Typhimurium GyrA S21-1 acrAB::Kan with GyrA S83F mutation; summary of the method: as §1

O=C(O)c1cn(-c2ccc(F)cc2)c2cc(N3CCNCC3)c(F)cc2c1=O [SARAFLOXACIN]
MIC (Salmonella typhimurium [1]): 0.5 µg/mL (≈ 1.3 µM)
MIC (Salmonella typhimurium [2]): 4 µg/mL (≈ 10.4 µM)
MIC (Salmonella typhimurium [3]): 0.03 µg/mL (≈ 0.0778 µM)
MIC (Salmonella typhimurium [4]): 0.5 µg/mL (≈ 1.3 µM)
MIC (Salmonella typhimurium [5]): 1 µg/mL (≈ 2.59 µM)
MIC (Salmonella typhimurium [6]): 0.03 µg/mL (≈ 0.0778 µM)
MIC (Salmonella typhimurium [7]): 0.5 µg/mL (≈ 1.3 µM)
MIC (Salmonella typhimurium [8]): 16 µg/mL (≈ 41.5 µM)
MIC (Salmonella typhimurium [9]): 8 µg/mL (≈ 20.8 µM)
MIC (Salmonella typhimurium [10]): 0.03 µg/mL (≈ 0.0778 µM)
MIC (Salmonella typhimurium [11]): 0.12 µg/mL (≈ 0.311 µM)
MIC (Salmonella typhimurium [12]): 0.5 µg/mL (≈ 1.3 µM)
MIC (Salmonella typhimurium [13]): 0.25 µg/mL (≈ 0.649 µM)
MIC (Salmonella typhimurium [14]): 0.06 µg/mL (≈ 0.156 µM)
MIC (Salmonella typhimurium [15]): 4 µg/mL (≈ 10.4 µM)
MIC (Salmonella typhimurium [16]): 4 µg/mL (≈ 10.4 µM)
MIC (Salmonella typhimurium [17]): 0.03 µg/mL (≈ 0.0778 µM)
MIC (Salmonella typhimurium [18]): 4 µg/mL (≈ 10.4 µM)
MIC (Salmonella typhimurium [19]): 16 µg/mL (≈ 41.5 µM)
MIC (Salmonella typhimurium [20]): 1 µg/mL (≈ 2.59 µM)
MIC (Salmonella typhimurium [21]): < 0.015 µg/mL
MIC (Salmonella typhimurium [22]): 4 µg/mL (≈ 10.4 µM)
MIC (Salmonella typhimurium [23]): 0.03 µg/mL (≈ 0.0778 µM)
MIC (Salmonella typhimurium [24]): 0.5 µg/mL (≈ 1.3 µM)
MIC (Salmonella typhimurium [25]): < 0.015 µg/mL
MIC (Salmonella typhimurium [26]): < 0.015 µg/mL
MIC (Salmonella typhimurium [27]): 0.12 µg/mL (≈ 0.311 µM)
MIC (Salmonella typhimurium [28]): 0.25 µg/mL (≈ 0.649 µM)
MIC (Salmonella typhimurium [29]): 0.06 µg/mL (≈ 0.156 µM)
MIC (Salmonella typhimurium [30]): 0.03 µg/mL (≈ 0.0778 µM)
MIC (Salmonella typhimurium [31]): 0.25 µg/mL (≈ 0.649 µM)
MIC (Salmonella typhimurium [32]): > 16 µg/mL
MIC (Salmonella typhimurium [33]): < 0.015 µg/mL
MIC (Salmonella typhimurium [34]): 0.06 µg/mL (≈ 0.156 µM)
MIC (Salmonella typhimurium [35]): 0.03 µg/mL (≈ 0.0778 µM)
MIC (Salmonella typhimurium [36]): > 16 µg/mL
MIC (Salmonella typhimurium [37]): 2 µg/mL (≈ 5.19 µM)
MIC (Salmonella typhimurium [38]): 0.03 µg/mL (≈ 0.0778 µM)
MIC (Salmonella typhimurium [39]): > 16 µg/mL
MIC (Salmonella typhimurium [40]): 4 µg/mL (≈ 10.4 µM)
MIC (Salmonella typhimurium [41]): < 0.015 µg/mL
MIC (Salmonella typhimurium [42]): 0.5 µg/mL (≈ 1.3 µM)
MIC (Salmonella typhimurium [43]): < 0.015 µg/mL
MIC (Salmonella typhimurium [44]): 0.12 µg/mL (≈ 0.311 µM)

From ChEMBL document CHEMBL1142136, “Contribution of target gene mutations and efflux to decreased susceptibility of Salmonella enterica serovar typhimurium to fluoroquinolones and other antimicrobials” (2007)
